SENP7 block – blocks the human protease SENP7. Q9BQF6. recombinant SENP7, Z-RLRGG-aminoluciferin luminescence, 40 min. inhibition, % at 5 µM. hit rate 1.5% among 330,000. AID 434973;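 active = inhibition above about 50% at the single test dose, limit read from the data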;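 also: plate controls were DMSO with enzyme for no effect and no enzyme buffer wells for full effect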
SENP6 inh – inhibitors of human SENP6 protease; Q9GZR1; Recombinant SENP6 catalytic domain, aminoluciferin luminescence; inhibition, % at 10 µM; hit rate 1.8% among 330,000; AID 2599;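 active = inhibition above about 50% at the single tested dose, limit read from the data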;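 also: plate controls were DMSO wells with enzyme for no effect and DMSO wells lacking enzyme for full effect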
Target sequence (Q9GZR1 628-1112 limits assumed): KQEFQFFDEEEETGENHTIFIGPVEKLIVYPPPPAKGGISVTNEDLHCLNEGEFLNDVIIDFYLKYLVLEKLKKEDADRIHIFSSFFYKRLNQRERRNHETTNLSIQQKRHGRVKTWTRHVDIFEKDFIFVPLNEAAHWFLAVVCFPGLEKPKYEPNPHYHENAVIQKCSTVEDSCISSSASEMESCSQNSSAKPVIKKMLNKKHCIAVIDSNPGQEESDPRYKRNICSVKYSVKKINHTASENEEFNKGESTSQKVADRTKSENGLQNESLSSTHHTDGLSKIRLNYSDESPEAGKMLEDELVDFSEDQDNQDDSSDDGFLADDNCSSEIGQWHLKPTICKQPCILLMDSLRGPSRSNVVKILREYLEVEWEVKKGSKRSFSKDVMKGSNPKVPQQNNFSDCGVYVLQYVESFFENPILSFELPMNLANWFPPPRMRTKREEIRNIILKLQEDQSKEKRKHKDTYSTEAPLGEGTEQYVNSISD
SENP1 FRET inh – SENP1 (human) catalytic domain inhibition. Q9P0U3. recombinant SENP1 catalytic domain, CyPet-SUMO1-YPet FRET cleavage. inhibition, % at 10 µM. hit rate 0.21% among 360,000;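 active = inhibition at least 30% at 10 µM, raw YFP signal under a set limit, fluorescence ratio 0.5 to 1.5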;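 also: 0% = enzyme with DMSO and 100% = no enzyme wells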
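Test system: human SENP1 catalytic domain; medium: Tris pH 8 buffer plus EDTA, NaCl, BME, BSA, NP40, catalase; incubation: 50 min reaction at room temperature; technique: FRET, CFP and YFP emission; controls: no-enzyme low control and enzyme-plus-DMSO high control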
SENP8 block-1 – blocks human SENP8 cleavage of Nedd8 substrate; Q96LD8; recombinant SENP8, Nedd8 substrate fluorescence; inhibition, % at 20 µM; hit rate 0.64% among 360,000; in the data active = inhibition mostly above about 40%, no sharp cut-off; inactive = mostly below about 27%
SENP8 block-2 – SENP8 protease inhibition. Q96LD8. purified SENP8, Z-RLRGG-aminoluciferin cleavage, luminescence. inhibition, % at 10 µM. hit rate 1.2% among 330,000. AID 2540; in the data active = inhibition above about 50%
Apaf1 inhib – human Apaf-1 inhibition | O14727 | inhibition, % at 20 µM | reconstituted apoptosome caspase-3 activity, DEVD-Rh110 fluorescence | hit rate 0.71% among 330,000; active = inhibition of at least 40% at 20 µM;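 also: plate controls were DMSO wells for no effect and DEVD-CHO caspase inhibitor wells for full effect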
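Assay system: Apoptosome proteins | Medium: pH 7.5 Hepes buffer with CHAPS, BSA, DTT | Also added: Cytochrome c and DEVD-Rh110 substrate | Times: 30 min plus 50 min, RT | Detection: Rhodamine 110 fluorescence at Ex 480/Em 540 nm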
* hit, by the source's call; · = no result shown. This is a sample that favours compounds with a hit; in the whole collection about 2.9% have one here.

SMILES | SENP7 block | SENP6 inh | SENP1 FRET inh | SENP8 block-1 | SENP8 block-2 | Apaf1 inhib
CCOC(=O)[C@]12Cc3cc(Cl)ccc3[C@H]1N(C1CCCCC1)C(=O)c1ccccc12 | · | · | -2 | 5 | · | ·
CC(C)(C)c1cc(C=C(C#N)C#N)cc(C(C)(C)C)c1O | 5 | 1 | -159 | 40* | 11 | 0
Cc1ccc2[nH]c(C)c(CCNCc3cccnc3)c2c1 | 3 | 16 | -4 | -19 | 5 | 8
Nc1c(C(=O)NCCN2CCOCC2)c2nc3ccccc3nc2n1Cc1ccccc1 | 6 | 25 | -30 | -425 | 0 | 82*
C[C@]12CCC3C(CC[C@H]4C[C@H](O)CC[C@]34C)C1CCC2=O (some centres not stated) | 6 | -1 | 1 | 9 | 9 | 2
O=c1[nH]c(=S)n(-c2ccccc2F)c(O)c1C=Nc1ccc(N2CCOCC2)cc1 | 7 | 17 | 67* | 10 | 3 | 2
O=c1[nH]c(=S)[nH]c(O)c1N=Nc1ccc2c(c1)OCO2 | 85* | 89* | 19 | 28 | 82* | 6
O=c1[nH]c(=S)[nH]c(O)c1N=Nc1cccc(S(=O)(=O)N2CCOCC2)c1 | 0 | -7 | -2 | 32 | 1 | -5
CN1CCN(c2ccc(N)cc2)CC1 | -2 | 2 | 8 | 51* | 11 | 15
Nc1c(C(=O)NCCc2ccccc2)c2nc3ccccc3nc2n1CCN1CCOCC1 | 5 | 0 | -23 | -280 | -2 | 8
O=c1[nH]c(O)c(N=Nc2ccc(S(=O)(=O)N3CCOCC3)cc2)c(=O)[nH]1 | 3 | -6 | -10 | 15 | -1 | -7
COc1ccc2c(c1)NP(=S)(Oc1ccccc1)N2 (configuration not stated) | 17 | 18 | -5 | 3 | 6 | 50*
O=C1NC(=O)C(Cc2ccccc2)(Cc2ccccc2)C(=O)N1 | · | · | 1 | 15 | · | ·
Cc1ccc2c(c1)NP(=S)(Oc1ccccc1)N2 (configuration not stated) | · | · | 2 | 1 | · | ·
COc1ccc2c3c([nH]c2c1)C(C)NCC3 (configuration not stated) | 10 | -20 | -20 | -190 | -9 | 26
CC(=O)OC1C(O)C2=C3C4(C)C1C(C)(C)C(=O)CC4C3(O)C(OC(C)=O)C1(CC1C)C2=O (configuration not stated) | · | · | -2 | 8 | · | ·
CCCCn1c(NC(=O)c2ccc(Br)o2)c(C(=O)OCC)c2nc3ccccc3nc21 | 14 | 75* | -28 | -372 | 62* | 79*
Cn1ncnc2c(=O)n(C)c(=O)nc1-2 | 96* | 95* | 38* | 101* | 96* | 99*
O=C(O)c1cccc2c1NC(c1cccc([N+](=O)[O-])c1)C1CC(Sc3ccccc3[N+](=O)[O-])C(Cl)C21 (configuration not stated) | 3 | 16 | 3 | 31 | 8 | 40
O=C1NCN(c2ccccc2)C12CCN(C(c1ccccc1)c1nnnn1C1CCCC1)CC2 (configuration not stated) | · | · | 0 | 16 | · | ·
CCOC(=O)[C@]12Cc3c(cc(OC)c(OC)c3OC)[C@H]1N(C(C)C)C(=O)c1cc(OC)ccc12 | · | · | -1 | 3 | · | ·
CC[C@H]1c2ccccc2[C@@H]2CC[C@H]1N2c1ccccc1 | · | · | -5 | -54 | · | ·
CCCN1CCc2cc(O)cc3c2[C@H]1Cc1ccc(O)c(O)c1-3 | 0 | -14 | -14 | -87 | 2 | 45*
Cc1cccc(N2C(=O)/C(=C/c3ccc(N4CCN(C)CC4)o3)C(=O)NC2=S)c1C | 3 | -3 | 34* | 31 | 1 | 3
CCN(CC)C(=O)c1ccc2c(c1)C1C(Cl)C(Sc3ccccc3[N+](=O)[O-])CC1C(C(=O)O)N2 (configuration not stated) | 6 | 12 | -7 | 44* | 14 | 25
SMILES | SENP7 block | SENP6 inh | SENP1 FRET inh | SENP8 block-1 | SENP8 block-2 | Apaf1 inhib
O=C1C=C(N2CC2)c2ccccc2C1=O | · | · | 1 | 64* | · | ·
O=c1[nH]c(O)c(N=Nc2ccc3c(c2)OCCO3)c(=O)[nH]1 | 1 | 19 | 39* | -25 | -14 | -1
CC1=NN(c2ccccc2)C(=O)C1/C=C1\C(=O)NC(=O)N(c2cc(C)cc(C)c2)C1=O (configuration not stated) | 4 | 10 | 0 | 40* | -1 | 9
CN1C(=O)NC(=O)/C(=C/c2ccc([N+](=O)[O-])s2)C1=O | 6 | 50 | 5 | 58* | 33 | 15
Clc1cc(Cl)c(-c2cc(Cl)c(Cl)cc2Cl)cc1Cl | -9 | -19 | -1 | -1 | -17 | 4
CC[C@H]1C2C[C@H]3[C@@H]4N(C)c5ccccc5C45C[C@H](C2[C@H]5O)N3[C@@H]1O (some centres not stated) | 5 | -4 | -2 | 3 | -2 | -4
S=P(NCCNP(=S)(N1CC1)N1CC1)(N1CC1)N1CC1 | · | · | 1 | 6 | · | ·
NC(Cc1ccc(O)cc1)C(=O)NN=Cc1ccc(N(CCCl)CCCl)cc1 (configuration not stated) | · | · | 1 | -473 | · | ·
O=C(O)c1ccc2c(c1)C1C(Cl)C(Sc3ccccc3[N+](=O)[O-])CC1C(c1cccc([N+](=O)[O-])c1)N2 (configuration not stated) | · | · | 4 | 49* | · | ·
Cc1cc2c(C(C)C)c(O)c(O)c(C=O)c2c(O)c1-c1c(C)cc2c(C(C)C)c(O)c(O)c(C=O)c2c1O | · | · | 3 | 39* | · | ·
COC(=O)C1=C(c2ccc(OC(F)(F)F)cc2)C[C@@H]2CC[C@H]1N2C(=O)NC1CC1 | -17 | -36 | 4 | 14 | -1 | 5
CCc1ccccc1N1C(=O)/C(=C/c2ccc(N3CCN(C)CC3)o2)C(=O)NC1=S | -2 | -14 | 43* | 6 | -6 | 15
O=c1[nH]c2ccccc2n1C1CCN(Cc2ccc(-c3[nH]c4cc5ncnc5cc4nc3-c3ccccc3)cc2)CC1 | · | · | -3 | -421 | · | ·
CN[C@H]1C[C@H]2O[C@@](C)([C@H]1OC)n1c3ccccc3c3c4c(c5c6ccccc6n2c5c31)C(=O)NC4 | -2 | -8 | · | · | -7 | 51*
Fc1ccc(C(OCCN2CCN(CCCc3ccccc3)CC2)c2ccc(F)cc2)cc1 | 10 | -6 | -1 | 0 | -8 | 56*

Compound activity (PubChem BioAssay)
